Assay type in all cases: cell-based
In experiment [1] the target is Glutamate NMDA receptor; Grin1/Grin2a (Rattus norvegicus) (UniProt P35439+Q00959). Kind of experiment: Potentiation of rat recombinant GluN1/GluN2A expressed in Xenopus laevis oocytes assessed as increase in glutamate/glycine-induced current response at 30 uM by two-electrode voltage clamp technique relative to control. Summed up: (§1)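 Two-electrode voltage clamp at −40 mV on Xenopus oocytes coexpressing GluN1 with GluN2A, 2B, 2C or 2D. […] Compounds came from 20 mM DMSO stocks, with 0.05–0.5% final DMSO. Some GluN2A oocytes were injected with K-BAPTA to limit current run-up. Recording solution was pH 7.4, 23 °C.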
(Two-electrode voltage clamp holds a large cell at a set potential and records current.)

Experiment [2] addresses Glutamate NMDA receptor; Grin1/Grin2b (Rattus norvegicus) (UniProt P35439+Q00960). Kind of experiment: Potentiation of rat recombinant GluN1/GluN2B expressed in Xenopus laevis oocytes assessed as increase in glutamate/glycine-induced current response at 30 uM by two-electrode voltage clamp technique relative to control. In outline: as §1
For experiment [3], the target named is Glutamate NMDA receptor; Grin1/Grin2c (Rattus norvegicus) (UniProt P35439+Q00961). The experiment can be described thus: Potentiation of rat recombinant GluN1/GluN2C expressed in Xenopus laevis oocytes assessed as increase in glutamate/glycine-induced current response at 30 uM by two-electrode voltage clamp technique relative to control. Summed up:
as §1

For experiment [4], the target named is Ionotropic glutamate receptor NMDA 1/2D (Rattus norvegicus) (UniProt P35439+Q62645). The experiment can be described thus: Potentiation of rat recombinant GluN1/GluN2D expressed in Xenopus laevis oocytes assessed as increase in glutamate/glycine-induced current response at 30 uM by two-electrode voltage clamp technique relative to control. In outline:
as §1

Experiment [5] addresses Glutamate NMDA receptor; Grin1/Grin2c (Rattus norvegicus, UniProt P35439+Q00961). The experiment can be described thus: Potentiation of rat recombinant GluN1/GluN2C expressed in Xenopus laevis oocytes assessed as increase in glutamate/glycine-induced current response by two-electrode voltage clamp technique relative to control.

The source made the active and inactive calls. No cut-off for these calls is given here.

Consider `NC(=O)c1ccc(C2C(C(=O)c3cccnc3)=C(O)C(=O)N2CCc2c[nH]c3ccccc23)cc1` (centres undefined), for which the Activity in experiment [1] was 101%; in experiment [2] it was 92%; in experiment [3] it was 90%; in experiment [4], 91%.
For orientation: EC50 means the concentration at which the effect is half-maximal. For the molecule `COC(=O)c1ccc(C2C(C(=O)c3ccccc3)=C(O)C(=O)N2CCc2c[nH]c3ccccc23)cc1` (centres undefined), the Activity stood at 116% in experiment [1], 85% in experiment [2], 143% in experiment [3] and 79% in experiment [4]. Further, the max activation in experiment [3] is 161%. For the same molecule, in experiment [5], the EC50 was determined as 17 µM.
As for `COC(=O)c1ccc(C2C(C(=O)c3cccnc3)=C(O)C(=O)N2CCc2c[nH]c3cc(OC)ccc23)cc1` (centres undefined), the Activity in experiment [1] amounted to 84%; in experiment [2] it was 98%; in experiment [3], 194%; in experiment [4], 85%. Also, the max activation in experiment [3] turned out to be 204%. In addition, the EC50 in experiment [5] worked out at 8 µM.
With `COC(=O)c1ccc(C2C(C(C)=O)=C(O)C(=O)N2CCc2c[nH]c3ccccc23)c(OC)c1` (centres undefined), the Activity turned out to be 102% in experiment [1], 83% in experiment [2], 132% in experiment [3] and 100% in experiment [4]. Further, the max activation in experiment [3] worked out at 183%. The half-maximal effective concentration (EC50) in experiment [5] stood at 46 µM.
For `COC(=O)c1ccc(C2C(C(C)=O)=C(O)C(=O)N2CCc2c[nH]c3ccccc23)c(F)c1` (centres undefined), the Activity is 93% in experiment [1], 96% in experiment [2], 123% in experiment [3] and 91% in experiment [4]. The max activation in experiment [3] came out at 155%. The EC50 in experiment [5] is 37 µM.
Regarding `COC(=O)c1ccc(C2C(C(=O)c3cccc(OC)c3)=C(O)C(=O)N2CCc2c[nH]c3ccccc23)cc1` (centres undefined), the Activity in experiment [1] worked out at 92%; in experiment [2] it was 90%; in experiment [3], 109%; in experiment [4], 80%.
For `COC(=O)c1ccc(C2C(C(C)=O)=C(N)C(=O)N2CCc2c[nH]c3ccccc23)cc1` (centres undefined), in that order: 93%, 85%, 102% and 75%.
The corresponding values for `COC(=O)c1ccc(C2C(C(C)=O)=C(O)C(=O)N2CCc2c[nH]c3ccccc23)cc1OC` (centres undefined) are 98%, 80%, 92% and 86%.
For `COC(=O)c1ccc(C2C(C(C)=O)=C(O)C(=O)N2CCc2c[nH]c3ccccc23)cc1C` (centres undefined), in that order: 108%, 91%, 88% and 86%.
Turning to `COC(=O)c1ccc(C2C(C(C)=O)=C(O)C(=O)N2CCc2c(C)[nH]c3ccccc23)cc1` (stereo in doubt; 106b), the result in experiment [3] was inactive.
For the molecule `NS(=O)(=O)c1ccc(C2C(C(=O)c3cccnc3)=C(O)C(=O)N2CCc2c[nH]c3ccccc23)cc1` (centres undefined), the Activity in experiment [1] was determined as 86%; in experiment [2], 82%; in experiment [3] it was 123%; in experiment [4] it was 83%. Further, in experiment [3], the max activation was determined as 130%.
For the molecule `CN(C)C(=O)c1ccc(C2C(C(=O)c3cccnc3)=C(O)C(=O)N2CCc2c[nH]c3ccccc23)cc1` (centres undefined), the Activity in experiment [1] is 118%; in experiment [2] it was 86%; in experiment [3] it was 101%; in experiment [4], 89%.
The corresponding values for `COC(=O)c1ccc(C2C(C(C)=O)=C(O)C(=O)N2CCc2c[nH]c3ccccc23)cc1F` (centres undefined) are 99%, 83%, 114% and 93%.
For `CC(=O)C1=C(O)C(=O)N(CCc2c[nH]c3ccccc23)C1c1ccc(C(=O)OC(C)(C)C)cc1` (centres undefined), in that order: 99%, 81%, 85% and 66%.
Take `COC(=O)c1ccc(C2C(C(C)=O)=C(O)C(=O)N2CCc2c[nH]c3ccccc23)cc1Cl` (centres undefined): the Activity in experiment [1] worked out at 88%; in experiment [2] it was 95%; in experiment [3], 113%; in experiment [4] it was 83%.
Consider `COC(=O)c1ccc(C2C(C(C)=O)=C(O)C(=O)N2CCc2c(C)[nH]c3ccccc23)cc1` (racemic), for which the Activity in experiment [1] was determined as 97%; in experiment [2] it was 88%; in experiment [3], 179%; in experiment [4], 95%. The max activation in experiment [3] is 217%.
With `N#Cc1ccc(C2C(C(=O)c3cccnc3)=C(O)C(=O)N2CCc2c[nH]c3ccccc23)cc1` (centres undefined), the Activity in experiment [1] came out at 98%; in experiment [2] it was 89%; in experiment [3], 100%; in experiment [4], 94%.
The corresponding values for `COC(=O)c1ccc(C2C(C(=O)c3ccncc3)=C(O)C(=O)N2CCn2cnc3ccccc32)cc1` (centres undefined) are 104%, 107%, 84% and 89%.
For `CC(=O)C1=C(O)C(=O)N(CCc2c[nH]c3ccccc23)C1c1ccc(C(=O)OC(C)C)cc1` (centres undefined), in that order: 96%, 95%, 102% and 83%.
For `COC(=O)c1ccc(C2C(C(=O)c3ccccn3)=C(O)C(=O)N2CCc2c[nH]c3ccccc23)cc1` (centres undefined), in that order: 106%, 78%, 97% and 75%.
Consider `COC(=O)c1ccc(C2C(C(C)=O)=C(O)C(=O)N2CCc2ccccc2)cc1` (centres undefined), for which the Activity is 108% in experiment [1], 117% in experiment [2], 95% in experiment [3] and 99% in experiment [4].
With `COC(=O)c1ccc(C2C(C(=O)c3cccnc3)=C(O)C(=O)N2CCc2cn(C)c3ccccc23)cc1` (centres undefined), the Activity in experiment [1] was 111%; in experiment [2], 87%; in experiment [3] it was 106%; in experiment [4] it was 85%.
On to `CNS(=O)(=O)c1ccc(C2C(C(=O)c3cccnc3)=C(O)C(=O)N2CCc2c[nH]c3ccccc23)cc1` (centres undefined), for which the Activity in experiment [1] stood at 74%; in experiment [2] it was 88%; in experiment [3], 114%; in experiment [4], 73%.
In the case of `COC(=O)c1ccc(C2C(C(=O)c3ccncc3)=C(O)C(=O)N2CCc2c[nH]cn2)cc1` (centres undefined), the Activity in experiment [1] was determined as 101%; in experiment [2] it was 95%; in experiment [3] it was 89%; in experiment [4] it was 94%.
`COC(=O)c1ccc(C2C(C(=O)c3ccncc3)=C(O)C(=O)N2Cc2c[nH]c3ccccc23)cc1` (centres undefined): the Activity in experiment [1] turned out to be 106%; in experiment [2], 101%; in experiment [3], 84%; in experiment [4] it was 87%.
For `CNC(=O)c1ccc(C2C(C(=O)c3cccnc3)=C(O)C(=O)N2CCc2c[nH]c3ccccc23)cc1` (centres undefined), in that order: 96%, 105%, 93% and 89%.
As to `COC(=O)c1ccc(C2C(C(C)=O)=C(O)C(=O)N2CCc2c(C)[nH]c3ccccc23)cc1` (stereo in doubt; 106a), the max activation in experiment [3] stood at 259%.
Consider `COC(=O)c1ccc(C2C(C(=O)c3cccnc3)=C(O)C(=O)N2CCc2c[nH]c3ccc(OC)cc23)cc1` (centres undefined), for which the Activity in experiment [1] worked out at 112%; in experiment [2], 90%; in experiment [3], 94%; in experiment [4], 91%.
The corresponding values for `COC(=O)c1ccc(C2C(C(=O)c3cccnc3)=C(O)C(=O)N2CCc2coc3ccccc23)cc1` (centres undefined) are 96%, 83%, 113% and 80%.
Consider `COC(=O)c1ccc(C2C(C(=O)c3cccnc3)=C(O)C(=O)N2CCCc2c[nH]c3ccccc23)cc1` (centres undefined), for which the Activity in experiment [1] was 96%; in experiment [2], 93%; in experiment [3], 84%; in experiment [4], 98%.
The corresponding values for `CC(=O)C1=C(O)C(=O)N(CCc2c[nH]c3ccccc23)C1c1ccc([N+](=O)[O-])cc1` (centres undefined) are 106%, 83%, 94% and 77%.
The corresponding values for `CC(=O)C1=C(O)C(=O)N(CCc2c[nH]c3ccccc23)C1c1ccc(C(=O)O)cc1` (centres undefined) are 100%, 94%, 93% and 88%.
The corresponding values for `COC(=O)c1ccccc1C1C(C(C)=O)=C(O)C(=O)N1CCc1c[nH]c2ccccc12` (centres undefined) are 88%, 78%, 99% and 93%.
For the molecule `COC(=O)c1cccc(C2C(C(C)=O)=C(O)C(=O)N2CCc2c[nH]c3ccccc23)c1` (centres undefined), the Activity in experiment [1] amounted to 99%; in experiment [2], 88%; in experiment [3], 94%; in experiment [4], 94%.
On to `COC(=O)c1ccc(C2C(C(=O)c3cccnc3)=C(O)C(=O)N2CCc2c[nH]c3cccc(C)c23)cc1` (centres undefined), for which the Activity came to 112% in experiment [1], 70% in experiment [2], 85% in experiment [3] and 74% in experiment [4].

The values are drawn from ChEMBL document CHEMBL3232993, “Design, synthesis, and structure-activity relationship of a novel series of GluN2C-selective potentiators” (J Med Chem, 2014).
